OX1R antag-1 – antagonists of human orexin 1 receptor (OX1R); Orexin/Hypocretin receptor type 1 (Homo sapiens), O43613; OX1R-expressing cells, FRET antagonist read-out; inhibition, % at 6.6 µM; actives 1.8% (n = 330,000); AID 485270, 2010; in the data active = inhibition mostly above about 38%, no sharp cut-off; inactive = mostly below about 40%;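 note: 0% = agonist challenge alone and 100% = reference antagonist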
Target sequence (O43613 whole entry, looked up): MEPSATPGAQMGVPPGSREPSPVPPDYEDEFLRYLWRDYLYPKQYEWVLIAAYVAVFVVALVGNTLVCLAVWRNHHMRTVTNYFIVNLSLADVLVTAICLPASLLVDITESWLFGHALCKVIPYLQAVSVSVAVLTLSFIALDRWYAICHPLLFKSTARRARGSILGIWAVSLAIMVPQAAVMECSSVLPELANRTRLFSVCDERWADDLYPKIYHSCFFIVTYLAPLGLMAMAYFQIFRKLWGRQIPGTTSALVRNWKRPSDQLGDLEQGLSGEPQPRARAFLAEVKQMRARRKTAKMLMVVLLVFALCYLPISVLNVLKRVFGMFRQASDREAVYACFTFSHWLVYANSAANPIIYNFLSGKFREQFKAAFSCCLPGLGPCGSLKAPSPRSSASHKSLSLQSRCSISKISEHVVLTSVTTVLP
GPR7 antag – GPR7 receptor antagonists, primary screen, cell-based, fluorescence, single concentration; Neuropeptides B/W receptor type 1 (Homo sapiens), P48145; GPR7-expressing cells, fluorescence antagonist assay; inhibition, % at 4.4 µM; actives 1.1% (n = 290,000); AID 1861, 2009; in the data active = inhibition above about 16%, passing the limit was not always enough;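 note: cells stimulated with the agonist NPW; 0% = agonist with vehicle and 100% = vehicle without agonist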
CHO parental Ca – ATP-evoked calcium signal inhibitors, parental CHO, primary screen, counter-screen for OX1R antagonist project, cell-based, fluorescence, Fluo-8 calcium dye | parental CHO-K1, ATP-induced calcium, Fluo-8 fluorescence | inhibition, % at 5.6 µM | actives 0.63% (n = 330,000) | AID 463079, 2010;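 active = inhibition above that plate's mean sample inhibition plus 3 SD, cut at about 26% in these data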;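 note: 0% = ATP-challenged DMSO wells and 100% = DMSO wells without ATP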
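Test system: parental CHO cells; detection: calcium-sensitive Fluo-8 fluorescence; evaluation: percent inhibition of calcium signal; also added: ATP as calcium-mobilizing challenge; repeats: one well per compound; control set: ATP-challenged DMSO wells low, unchallenged DMSO wells high; compound: single nominal dose of 5.6 µM per compound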
OX1R antag-2 – OX1R (HCRTR1) antagonists, primary screen, fluorescence, CHO/OX1R cells, Fluo-8 calcium, orexin A | Orexin/Hypocretin receptor type 1 (Homo sapiens), O43613 | Fluo-8 calcium fluorescence | inhibition, % at 5 µM | actives 0.43% (n = 330,000);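 active = inhibition above its plate's threshold, mean inhibition of all tested compounds on the plate plus 3 SD, cut at about 37% in these data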;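 note: 0% = orexin A challenge wells and 100% = SB-334867-A antagonist wells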
GalR3 antag – GalR3 antagonists in HEK293 cells, primary screen, cell-based, fluorescence readout; Galanin receptor type 3 (Homo sapiens), O60755; inhibition, % at 3 µM; actives 0.44% (n = 360,000); HEK293 GalR3-CNG cAMP membrane potential fluorescence; galR3 body fused to GalR1 C-terminus;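 active = inhibition above the screen-wide average plus 3 SD, cut at about 13% in these data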;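 note: forskolin and galanin both at EC90 stimulate the cells; cAMP rise reported by CNG channel membrane potential dye signal; 0% = forskolin plus galanin with DMSO and 100% = forskolin alone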
GalR3 antag conf – GalR3 antagonist hit confirmation, cell-based, fluorescence, triplicate; shares compounds with GalR3 antag; HEK293 GalR3 CNG cAMP biosensor, membrane potential fluorescence; galR3 fused to GalR1 carboxy tail; challenged with forskolin and galanin at EC90; inhibition, % at 3 µM; actives 59% (n = 1,600); AID 652245, 2013;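 active = inhibition above the primary screen's cutoff, the mean inhibition of all screened compounds plus 3 SD, cut at about 13% in these data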;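 note: 0% = forskolin plus galanin and 100% = forskolin alone with DMSO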
CNG parental – nonspecific cAMP agonists in parental HEK-CNG cells, counter-screen for GalR3 antagonist project, cell-based, fluorescence, high throughput; HEK293-CNG parental cells, cAMP membrane potential fluorescence; normalised: DMSO wells 0%, forskolin wells 100%; actives 10% (n = 1,600); activation, % at 3 µM; shares compounds with GalR3 antag; in the data active = activation above about 1.3%
An asterisk follows results filed as active; / = not tested or not shown. This is a sample that favours compounds with a hit; in the whole collection about 3.1% have one here.

SMILES	OX1R antag-1	GPR7 antag	CHO parental Ca	OX1R antag-2	GalR3 antag	GalR3 antag conf	CNG parental
Cc1cc(NC(=O)/C=C/c2ccccc2)c(C(C)C)cc1O	9.3	-13.8	-14.2	-17.1	18.7*	22.8*	-0.2
C=C(C)COc1ccc(-c2[nH]ncc2-c2ccccc2)c(O)c1	0.7	-16.5	-3.2	13.3	-1.0	/	/
COc1ccc2oc(C)c(C(=O)Cn3ccnc3)c2c1	26.5	-10.2	-9.3	-8.0	15.0*	1.2	0.2
COc1ccc(NC(=O)COc2nc3ccccc3nc2N2CCOCC2)c(OC)c1	9.0	-5.0	-12.7	-17.4	13.8*	8.1	-0.3
Cc1ccc(CNC(=O)c2ccc(CNc3c(N4CCCC4)c(=O)c3=O)cc2)cc1	7.6	-5.2	1.0	-18.2	13.0*	7.2	-0.8
O=C(Nc1ccc(F)cc1)C(c1cc2ccccc2o1)N1CCN(C(=O)c2ccco2)CC1 (stereo not drawn)	/	/	/	/	-1.9	/	/
CCCCCn1c(=O)[nH]c2cc(C(=O)NC3CCN(Cc4ccccc4)CC3)ccc2c1=O	9.9	/	-15.2	-10.8	-9.2	/	/
Cc1cc(CN(C)C(=O)c2cc(COc3ccc4ncccc4c3)on2)on1	12.2	3.2	28.6*	10.6	37.3*	69.2*	0.1
Cc1ccc(NS(=O)(=O)c2ccc(C(=O)NC3CCN(Cc4ccccc4)CC3)cc2)cc1	3.9	/	-9.9	15.2	90.5*	103.2*	0.6
CCCCCCNS(=O)(=O)c1ccc(NC(=O)C2CCCO2)cc1 (stereo not drawn)	9.8	-5.0	-3.6	-4.8	15.0*	25.7*	-0.3
CN(c1ccc(C(=O)Nc2ccc(S(=O)(=O)N3CCCC3)cc2)cc1)S(C)(=O)=O	16.4	7.3	-7.3	-1.4	93.5*	95.4*	0.0
CCOC(=O)c1nn(-c2ccc(F)cc2)c(=O)c2c(N)scc12	92.7	-13.6	-16.9	-4.2	-4.6	/	/
COc1ccc(C(=O)OCC(=O)N2CCCCC2)cc1[N+](=O)[O-]	19.5	-2.2	-4.6	-11.3	-3.6	/	/
O=C(Nc1ccc(F)c(Cl)c1)C1Cc2c(-c3ccccc3Oc3ccccc3)ccnc2O1 (stereo not drawn)	/	/	/	/	-9.4	/	/
Cc1ccc(O)c(N=Cc2cc(Cc3ccccc3)cc([N+](=O)[O-])c2O)c1	/	-4.6	/	/	13.4*	10.0	-0.5
O=c1c(Cl)c(NCCCO)cnn1-c1nc2ccccc2[nH]1	10.1	-5.2	-11.3	4.5	14.8*	4.4	0.2
N#CCCN(C(=O)COC(=O)c1ccc(Cl)nc1)c1ccc2c(c1)OCCO2	/	/	/	/	-6.4	/	/
Cc1ccsc1C1C(C#N)=C(N)Oc2n[nH]c(C)c21 (stereo not drawn)	11.7	-5.7	-9.7	0.5	29.6*	-0.6	0.0
Cc1cc(OCC(=O)Nc2ccc3oc(-c4ccncc4)nc3c2)ccc1Cl	9.0	18.3	-4.1	-13.4	-6.1	/	/
COc1ccccc1CC(=O)N1CCCc2ccccc21	13.3	-3.1	-2.3	-19.0	/	3.3	0.6
c1ccc(CC(Nc2cccnc2)c2ccccc2)cc1 (stereo not drawn)	/	/	/	/	-0.3	/	/
Cc1cc(=O)[nH]c2ccc(S(=O)(=O)NCc3ccccc3)cc12	4.6	-13.1	10.1	-12.5	57.0*	27.0*	-0.1
COc1ccc(C(=O)N2CCC[C@@H]2C(=O)N2CCC[C@@H]2C(=O)NCc2ccccc2)cc1F	/	/	/	/	-1.8	/	/
CC1=NNC(=O)/C1=C\c1cn(-c2ccccc2)nc1-c1ccccc1	19.2	55.4*	92.5*	96.4*	48.2*	55.0*	0.0
C[C@@H]1CCCCO[C@@H](CN(C)Cc2ccc(C(F)(F)F)cc2)[C@@H](C)CN([C@H](C)CO)C(=O)c2cc(N(C)C)ccc2O1	/	/	/	/	-5.2	/	/
